For orientation: pEC50 means the EC50 on a negative log10 scale, so that one unit is a factor of ten.

These results are taken from ChEMBL document CHEMBL3351323, “Exploitation of cholane scaffold for the discovery of potent and selective farnesoid X receptor (FXR) and G-protein coupled bile acid receptor 1 (GP-BAR1) ligands” (J Med Chem, 2014).

pEC50: −log10 of the molar value. Active and inactive are the calls of the source. The calls are words filed in the database; no cut-off is given here.

Data set [1] has as its target T1, Bile acid receptor (Homo sapiens) (UniProt Q96RI1).
T1 sequence (whole entry): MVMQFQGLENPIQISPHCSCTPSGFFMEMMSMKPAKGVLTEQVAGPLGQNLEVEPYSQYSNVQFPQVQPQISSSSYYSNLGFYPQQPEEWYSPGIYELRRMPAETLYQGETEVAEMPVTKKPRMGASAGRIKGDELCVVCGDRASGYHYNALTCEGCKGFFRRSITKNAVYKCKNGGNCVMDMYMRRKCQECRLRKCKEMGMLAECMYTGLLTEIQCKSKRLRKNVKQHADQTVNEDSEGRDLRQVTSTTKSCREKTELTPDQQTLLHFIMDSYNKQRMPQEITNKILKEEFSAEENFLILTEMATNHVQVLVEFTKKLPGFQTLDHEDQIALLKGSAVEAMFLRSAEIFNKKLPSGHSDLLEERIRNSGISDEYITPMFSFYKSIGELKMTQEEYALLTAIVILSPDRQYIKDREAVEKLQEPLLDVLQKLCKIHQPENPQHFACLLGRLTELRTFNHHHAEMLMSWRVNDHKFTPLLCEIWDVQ
In words: Agonist activity at FXR in human HepG2 cells assessed as increase in SHP mRNA expression at 10 uM by RT-PCR method. The format is cell-based. An outline of the steps:
(§1)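 HepG2 cells treated at 10 μM. TRIzol RNA was DNase-treated and reverse transcribed with random primers, then SYBR real-time PCR run in triplicate (40 cycles, 95 °C/60 °C). Values normalized to GAPDH and expressed relative to untreated cells set to 1.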

In data set [2] the target is T2, Glucocorticoid receptor (Homo sapiens) (UniProt P04150).
T2 sequence (whole entry): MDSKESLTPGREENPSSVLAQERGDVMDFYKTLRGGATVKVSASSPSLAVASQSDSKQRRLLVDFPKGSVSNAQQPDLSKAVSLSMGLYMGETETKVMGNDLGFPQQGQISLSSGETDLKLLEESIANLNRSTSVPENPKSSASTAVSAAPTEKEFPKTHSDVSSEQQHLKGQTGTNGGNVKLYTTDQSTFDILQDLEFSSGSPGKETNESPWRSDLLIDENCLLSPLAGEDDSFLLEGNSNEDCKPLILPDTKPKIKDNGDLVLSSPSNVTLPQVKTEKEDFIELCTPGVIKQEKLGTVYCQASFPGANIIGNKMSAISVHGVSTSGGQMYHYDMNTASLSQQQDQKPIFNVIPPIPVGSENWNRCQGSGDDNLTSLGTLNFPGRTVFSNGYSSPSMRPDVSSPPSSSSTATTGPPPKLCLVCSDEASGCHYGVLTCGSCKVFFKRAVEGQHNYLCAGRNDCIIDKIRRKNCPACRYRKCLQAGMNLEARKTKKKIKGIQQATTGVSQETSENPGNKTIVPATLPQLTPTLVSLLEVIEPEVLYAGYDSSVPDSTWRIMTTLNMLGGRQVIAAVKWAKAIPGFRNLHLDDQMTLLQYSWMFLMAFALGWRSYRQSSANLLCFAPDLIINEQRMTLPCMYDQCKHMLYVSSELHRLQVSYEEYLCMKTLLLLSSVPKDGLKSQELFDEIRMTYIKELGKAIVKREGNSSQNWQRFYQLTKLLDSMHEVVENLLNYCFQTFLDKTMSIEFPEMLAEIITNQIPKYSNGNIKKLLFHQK
Briefly: Agonist activity at GCR (unknown origin) in human HepG2 cells assessed as receptor transactivation at 10 uM incubated for 18 hrs by Gal4 luciferase reporter gene assay. It counts as cell-based. In outline: (§2)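 HepG2 cells transfected with a GAL4-UAS luciferase reporter, Renilla vector and GAL4 DNA-binding domain fusions of the GR, LXR or PPARγ ligand-binding domain; 48 h later stimulated 18 h at 10 μM beside the matching reference agonist (dexamethasone, GW3965, rosiglitazone). Three experiments, mean ± SE.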

Data set [3] deals with T3, G-protein coupled bile acid receptor 1 (Mus musculus) (UniProt Q80SS6).
T3 sequence (whole entry): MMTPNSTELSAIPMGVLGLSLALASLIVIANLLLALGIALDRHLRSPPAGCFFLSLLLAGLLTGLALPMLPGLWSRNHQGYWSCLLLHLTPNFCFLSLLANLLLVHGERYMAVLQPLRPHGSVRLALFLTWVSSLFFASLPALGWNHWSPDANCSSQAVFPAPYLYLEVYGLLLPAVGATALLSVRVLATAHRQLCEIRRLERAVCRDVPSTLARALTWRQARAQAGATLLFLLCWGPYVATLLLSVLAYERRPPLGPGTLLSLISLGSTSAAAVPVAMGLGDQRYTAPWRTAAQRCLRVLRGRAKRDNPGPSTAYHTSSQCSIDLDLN
In words: Agonist activity at GP-BAR1 in mouse GLUTag cells assessed as increase in pro-glucagon mRNA expression at 10 uM by RT-PCR method. It counts as cell-based. An outline of the steps:
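Murine GLUTag enteroendocrine cells (D-MEM, 10% FBS) treated at 10 μM. Pro-glucagon mRNA measured by SYBR real-time PCR in triplicate, normalized to GAPDH and expressed relative to untreated cells set to 1.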

Data set [4] concerns the target T4, Peroxisome proliferator-activated receptor gamma (Homo sapiens) (UniProt P37231).
T4 sequence (whole entry): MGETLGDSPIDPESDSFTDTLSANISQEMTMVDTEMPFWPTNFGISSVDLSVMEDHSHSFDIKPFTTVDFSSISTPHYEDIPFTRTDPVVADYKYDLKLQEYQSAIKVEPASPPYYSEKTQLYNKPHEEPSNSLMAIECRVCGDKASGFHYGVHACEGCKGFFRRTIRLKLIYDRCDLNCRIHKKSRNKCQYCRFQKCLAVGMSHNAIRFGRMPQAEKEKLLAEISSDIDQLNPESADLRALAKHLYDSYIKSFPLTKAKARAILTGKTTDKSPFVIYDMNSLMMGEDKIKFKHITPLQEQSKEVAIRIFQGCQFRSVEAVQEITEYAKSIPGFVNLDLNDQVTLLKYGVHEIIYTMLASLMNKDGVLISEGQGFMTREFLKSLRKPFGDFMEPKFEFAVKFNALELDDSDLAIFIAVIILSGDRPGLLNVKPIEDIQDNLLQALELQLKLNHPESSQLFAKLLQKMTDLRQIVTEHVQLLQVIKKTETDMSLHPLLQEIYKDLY
Briefly: Agonist activity at PPARgamma (unknown origin) in human HepG2 cells assessed as receptor transactivation at 10 uM incubated for 18 hrs by Gal4 luciferase reporter gene assay. It counts as cell-based. In outline:
as §2
For orientation: Reporter assays use an easily measured gene product as a stand-in for the process of interest.

Data set [5] concerns the target T5, Nuclear receptor subfamily 1 group I member 2 (Homo sapiens, UniProt O75469).
T5 sequence (O75469 whole entry): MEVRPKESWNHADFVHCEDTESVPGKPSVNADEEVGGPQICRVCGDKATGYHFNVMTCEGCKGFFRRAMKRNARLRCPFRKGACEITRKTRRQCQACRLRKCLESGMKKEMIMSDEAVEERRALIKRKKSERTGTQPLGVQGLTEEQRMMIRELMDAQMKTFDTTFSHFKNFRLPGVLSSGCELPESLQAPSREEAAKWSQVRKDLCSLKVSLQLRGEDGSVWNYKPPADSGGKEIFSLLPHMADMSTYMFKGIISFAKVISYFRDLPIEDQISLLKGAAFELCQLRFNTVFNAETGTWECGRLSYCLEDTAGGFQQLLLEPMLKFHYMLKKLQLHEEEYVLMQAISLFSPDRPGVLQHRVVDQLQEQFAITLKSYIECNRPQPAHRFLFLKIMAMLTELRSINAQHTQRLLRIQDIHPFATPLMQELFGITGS
In words: Agonist activity at PXR (unknown origin) in human HepG2 cells co-transfcted with RXR assessed as receptor transactivation at 10 uM incubated for 18 hrs by CYP3A4 promoter-TKLuc luciferase reporter gene assay. The conditions noted are these: hepg2, 18 h.

The target of data set [6] is Liver X receptor (Homo sapiens) (UniProt Q13133+P55055). In words: Agonist activity at LXR (unknown origin) in human HepG2 cells assessed as receptor transactivation at 10 uM incubated for 18 hrs by Gal4 luciferase reporter gene assay. It counts as cell-based. An outline of the steps:
as §2

In data set [7] the target is T1, Bile acid receptor (Homo sapiens). In words: Agonist activity at FXR in human HepG2 cells assessed as increase in BSEP mRNA expression at 10 uM by RT-PCR method. It counts as cell-based. In outline: as §1
Data set [8] addresses T6, G-protein coupled bile acid receptor 1 (Homo sapiens) (UniProt Q8TDU6).
T6 sequence (whole entry): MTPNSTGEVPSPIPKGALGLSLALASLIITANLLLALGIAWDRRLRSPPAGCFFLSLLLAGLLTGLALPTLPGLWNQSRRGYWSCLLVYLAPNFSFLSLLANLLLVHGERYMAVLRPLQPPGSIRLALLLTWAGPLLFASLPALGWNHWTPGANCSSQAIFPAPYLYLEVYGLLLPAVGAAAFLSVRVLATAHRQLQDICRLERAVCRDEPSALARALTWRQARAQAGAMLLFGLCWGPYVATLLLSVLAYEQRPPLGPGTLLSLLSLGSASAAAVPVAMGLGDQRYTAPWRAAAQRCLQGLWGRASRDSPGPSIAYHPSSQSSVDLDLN
Briefly: Agonist activity at GP-BAR1 in human THP1 cells assessed as increase in cAMP level at 10 uM by enzyme immunoassay. The format is functional, cell-based. The conditions noted are these: THP-1. In outline:
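THP-1 monocytes serum-starved overnight, then stimulated 30 min at 10 μM, with forskolin 10 μM as reference. cAMP measured by direct cAMP enzyme immunoassay. Three experiments, mean ± SE.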
On the technique in general: Changes in cAMP serve as a functional read-out for many G protein-coupled receptors.

The target in data set [9] is T1, Bile acid receptor (Homo sapiens). In words: Agonist activity at FXR in human HepG2 cells assessed as increase in OSTalpha mRNA expression at 10 uM by RT-PCR method. It counts as cell-based. An outline of the steps:
as §1

For data set [10], the target named is T7, G-protein coupled bile acid receptor 1 (Homo sapiens, UniProt Q8TDU6).
T7 sequence (Q8TDU6 whole entry): T6 sequence (whole entry)
In words: Agonist activity at GP-BAR1 (unknown origin) in human HEK293 cells assessed as receptor transactivation at 100 nM to 50 uM […] by CRE-driven luciferase reporter gene assay. The format is functional, cell-based.

A further data set deals with T8, Bile acid receptor (Homo sapiens, UniProt Q96RI1).
T8 sequence (Q96RI1 whole entry): T1 sequence (whole entry)
In words: Agonist activity at FXR (unknown origin) expressed in human HepG2 cells assessed as receptor transactivation at 100 nM to 50 uM […] by FXR response element driven HSP27-TK-luciferase reporter gene assay. It counts as cell-based.

As for `CC[C@H]1[C@@H](O)[C@@H]2[C@H](CC[C@]3(C)[C@@H]([C@H](C)CCO)CC[C@@H]23)[C@@]2(C)CC[C@@H](O)C[C@@H]12`, the result in [1], in data set [3], in data set [7], in data set [8] and in [9] was Active. Further, the outcome in [2], in [4] and in [6] was inactive. In [5], the result was Active.

On to `CC[C@@H]1[C@H](O)[C@@H]2[C@H](CC[C@]3(C)[C@@H]([C@H](C)CCCO)CC[C@@H]23)[C@@]2(C)CC[C@@H](O)C[C@@H]12`, for which the result in data set [2], in data set [4] and in data set [6] was inactive. Further, the result in [3] and in [8] was Active. For the same compound, the pEC50 in data set [10] (read-out: EC50) was 5.99. In addition, the EC50 result at Bile acid receptor (hepg2) is listed as “Not Active”. For the same compound, the outcome in [5] was Active.

On to `C[C@H](CCCOS(=O)(=O)[O-])[C@H]1CC[C@H]2[C@@H]3[C@H](O)C[C@@H]4CCCC[C@]4(C)[C@H]3CC[C@]12C.[Na+]`, for which the outcome in data set [1], in data set [7] and in data set [9] was Active. Moreover, the outcome in [2], in [3], in [4] and in [6] was inactive. In addition, the EC50 entry in data set [10] (hek293) is given as “Not Active”. For the same compound, the pEC50 at Bile acid receptor (read-out: EC50) was 5.05. The result in data set [5] was Active.
